# Data from ChEMBL document CHEMBL3588757, “Structure-based design, synthesis and biological testing of piperazine-linked bis-epipodophyllotoxin etoposide analogs” (Bioorg Med Chem, 2015).
# Assays:
# MDA-MB-468 = test: Cytotoxicity against human MDA-MB-468 cells by SRB assay; format: functional
# Method in brief: (§1)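 NCI-60 panel screen; 5-dose testing giving GI50 per cell line, plus a single 10 µM one-dose test. Method details not given beyond the NCI screen.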
# A549 = test: Cytotoxicity against human A549/ATCC cells assessed as cell growth at 0.05 uM by SRB assay; format: functional; settings: read-out: Activity
# A498 = test: Cytotoxicity against human A498 cells assessed as cell growth at 50 uM by SRB assay; format: functional; settings: read-out: Activity
# UACC-257 = test: Cytotoxicity against human UACC257 cells assessed as cell growth at 5 uM by SRB assay; format: functional; settings: read-out: Activity
# NCI-H460 [1] = test: Cytotoxicity against human NCI-H460 cells assessed as cell growth at 5 uM by SRB assay; format: functional; settings: read-out: Activity
# NCI-H460 [2] = test: Cytotoxicity against human NCI-H460 cells assessed as cell growth at 0.005 uM by SRB assay; format: functional; settings: read-out: Activity
# SW-620 [3] = test: Cytotoxicity against human SW620 cells by SRB assay; format: functional; method in brief: as §1
# HCC 2998 = test: Cytotoxicity against human HCC2998 cells assessed as cell growth at 0.005 uM by SRB assay; format: functional; settings: read-out: Activity
# Method in brief: (§2)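 Measured in the NCI-60 human tumour cell line panel using five-dose testing. Growth was recorded at each dose for each cell line, and a GI50 was derived for each line.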
# SK-MEL-5 = test: Cytotoxicity against human SK-MEL-5 cells assessed as cell growth at 0.005 uM by SRB assay; format: functional; settings: read-out: Activity
# [4] = biological target: DNA topoisomerase 2-alpha (Homo sapiens) (UniProt P11388); test: Inhibition of full-length human recombinant topoisomerase 2-alpha mediated relaxation and cleavage of supercoiled pBR322 plasmid DNA to linear DNA by ethidium bromide staining based gel electrophoresis assay
# Method in brief: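 Recombinant full-length human topoisomerase IIα with supercoiled pBR322 DNA at 37 °C. Components mixed on ice before drug addition. Complexes trapped with SDS; products run on ethidium bromide gels. Linear DNA identified against a HindIII-linearized marker; repeated on three days.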
# ACHN [5] = test: Cytotoxicity against human ACHN cells assessed as cell growth at 0.005 uM by SRB assay; format: functional; settings: read-out: Activity
# KM12 = test: Cytotoxicity against human KM12 cells assessed as cell growth at 5 uM by SRB assay; format: functional; settings: read-out: Activity
# T47D [6] = test: Cytotoxicity against human T47D cells assessed as cell growth at 0.05 uM by SRB assay; format: functional; settings: read-out: Activity
# SF-539 [7] = test: Cytotoxicity against human SF539 cells assessed as cell growth at 0.005 uM by SRB assay; format: functional; settings: read-out: Activity
# NCI-H23 = test: Cytotoxicity against human NCI-H23 cells assessed as cell growth at 5 uM by SRB assay; format: functional; settings: read-out: Activity
# SR = test: Cytotoxicity against human SR cells assessed as cell growth at 50 uM by SRB assay; format: functional; settings: read-out: Activity
# UACC-62 = test: Cytotoxicity against human UACC62 cells assessed as cell growth at 0.005 uM by SRB assay; format: functional; settings: read-out: Activity
# LOX IMVI = test: Cytotoxicity against human LOXIMVI cells assessed as cell growth at 0.05 uM by SRB assay; format: functional; settings: read-out: Activity
# SF-295 = test: Cytotoxicity against human SF295 cells assessed as cell growth at 0.5 uM by SRB assay; format: functional; settings: read-out: Activity
# ACHN [8] = test: Cytotoxicity against human ACHN cells by SRB assay; format: functional
# SW-620 [9] = test: Cytotoxicity against human SW620 cells assessed as cell growth at 0.5 uM by SRB assay; format: functional; settings: read-out: Activity
# SNB-75 = test: Cytotoxicity against human SNB75 cells by SRB assay; format: functional; method in brief: as §1
# NCI-H322M = test: Cytotoxicity against human NCI-H322M cells assessed as cell growth at 50 uM by SRB assay; format: functional; settings: read-out: Activity
# SK-MEL-2 = test: Cytotoxicity against human SK-MEL-2 cells assessed as cell growth at 0.005 uM by SRB assay; format: functional; settings: read-out: Activity
# PC-3 = test: Cytotoxicity against human PC3 cells assessed as cell growth at 0.05 uM by SRB assay; format: functional; settings: read-out: Activity
# UO-31 = test: Cytotoxicity against human UO31 cells assessed as cell growth at 5 uM by SRB assay; format: functional; settings: read-out: Activity
# MDA-MB-231 [10] = test: Cytotoxicity against human MDA-MB-231/ATCC cells assessed as cell growth at 0.5 uM by SRB assay; format: functional; settings: read-out: Activity
# U-251 = test: Cytotoxicity against human U251 cells assessed as cell growth at 0.05 uM by SRB assay; format: functional; settings: read-out: Activity
# OVCAR-8 = test: Cytotoxicity against human OVCAR8 cells assessed as cell growth at 0.5 uM by SRB assay; format: functional; settings: read-out: Activity
# TK-10 [11] = test: Cytotoxicity against human TK10 cells assessed as cell growth at 0.05 uM by SRB assay; format: functional; settings: read-out: Activity
# SK-MEL-28 = test: Cytotoxicity against human SK-MEL-28 cells assessed as cell growth at 0.5 uM by SRB assay; format: functional; settings: read-out: Activity
# HOP-92 [12] = test: Cytotoxicity against human HOP92 cells by SRB assay; format: functional; method in brief: as §2
# MDA-MB-231 [13] = test: Cytotoxicity against human MDA-MB-231/ATCC cells assessed as cell growth at 50 uM by SRB assay; format: functional; settings: read-out: Activity
# SK-OV-3 = test: Cytotoxicity against human SKOV3 cells assessed as cell growth at 0.5 uM by SRB assay; format: functional; settings: read-out: Activity
# OVCAR-3 = test: Cytotoxicity against human OVCAR3 cells assessed as cell growth at 0.5 uM by SRB assay; format: functional; settings: read-out: Activity
# TK-10 [14] = test: Cytotoxicity against human TK10 cells assessed as cell growth at 50 uM by SRB assay; format: functional; settings: read-out: Activity
# [15] = Cytotoxicity against human NCI-ADR-RES cells assessed as cell growth at 0.005 uM by SRB assay; format: functional; settings: read-out: Activity
# HOP-92 [16] = test: Cytotoxicity against human HOP92 cells assessed as cell growth at 0.005 uM by SRB assay; format: functional; settings: read-out: Activity; method in brief: as §2
# HCT-116 = test: Cytotoxicity against human HCT116 cells assessed as cell growth at 0.005 uM by SRB assay; format: functional; settings: read-out: Activity; method in brief: as §2
# SF-539 [17] = test: Cytotoxicity against human SF539 cells by SRB assay; format: functional; method in brief: as §1
# T47D [18] = test: Cytotoxicity against human T47D cells assessed as cell growth at 5 uM by SRB assay; format: functional; settings: read-out: Activity
# [19] = read-out: LC50 (the source's name)
# [20] = read-out: pLC50 (the source's name) (converted)
# DNA topoisomerase 2-alpha (Homo sapiens), sequence (P11388 whole entry): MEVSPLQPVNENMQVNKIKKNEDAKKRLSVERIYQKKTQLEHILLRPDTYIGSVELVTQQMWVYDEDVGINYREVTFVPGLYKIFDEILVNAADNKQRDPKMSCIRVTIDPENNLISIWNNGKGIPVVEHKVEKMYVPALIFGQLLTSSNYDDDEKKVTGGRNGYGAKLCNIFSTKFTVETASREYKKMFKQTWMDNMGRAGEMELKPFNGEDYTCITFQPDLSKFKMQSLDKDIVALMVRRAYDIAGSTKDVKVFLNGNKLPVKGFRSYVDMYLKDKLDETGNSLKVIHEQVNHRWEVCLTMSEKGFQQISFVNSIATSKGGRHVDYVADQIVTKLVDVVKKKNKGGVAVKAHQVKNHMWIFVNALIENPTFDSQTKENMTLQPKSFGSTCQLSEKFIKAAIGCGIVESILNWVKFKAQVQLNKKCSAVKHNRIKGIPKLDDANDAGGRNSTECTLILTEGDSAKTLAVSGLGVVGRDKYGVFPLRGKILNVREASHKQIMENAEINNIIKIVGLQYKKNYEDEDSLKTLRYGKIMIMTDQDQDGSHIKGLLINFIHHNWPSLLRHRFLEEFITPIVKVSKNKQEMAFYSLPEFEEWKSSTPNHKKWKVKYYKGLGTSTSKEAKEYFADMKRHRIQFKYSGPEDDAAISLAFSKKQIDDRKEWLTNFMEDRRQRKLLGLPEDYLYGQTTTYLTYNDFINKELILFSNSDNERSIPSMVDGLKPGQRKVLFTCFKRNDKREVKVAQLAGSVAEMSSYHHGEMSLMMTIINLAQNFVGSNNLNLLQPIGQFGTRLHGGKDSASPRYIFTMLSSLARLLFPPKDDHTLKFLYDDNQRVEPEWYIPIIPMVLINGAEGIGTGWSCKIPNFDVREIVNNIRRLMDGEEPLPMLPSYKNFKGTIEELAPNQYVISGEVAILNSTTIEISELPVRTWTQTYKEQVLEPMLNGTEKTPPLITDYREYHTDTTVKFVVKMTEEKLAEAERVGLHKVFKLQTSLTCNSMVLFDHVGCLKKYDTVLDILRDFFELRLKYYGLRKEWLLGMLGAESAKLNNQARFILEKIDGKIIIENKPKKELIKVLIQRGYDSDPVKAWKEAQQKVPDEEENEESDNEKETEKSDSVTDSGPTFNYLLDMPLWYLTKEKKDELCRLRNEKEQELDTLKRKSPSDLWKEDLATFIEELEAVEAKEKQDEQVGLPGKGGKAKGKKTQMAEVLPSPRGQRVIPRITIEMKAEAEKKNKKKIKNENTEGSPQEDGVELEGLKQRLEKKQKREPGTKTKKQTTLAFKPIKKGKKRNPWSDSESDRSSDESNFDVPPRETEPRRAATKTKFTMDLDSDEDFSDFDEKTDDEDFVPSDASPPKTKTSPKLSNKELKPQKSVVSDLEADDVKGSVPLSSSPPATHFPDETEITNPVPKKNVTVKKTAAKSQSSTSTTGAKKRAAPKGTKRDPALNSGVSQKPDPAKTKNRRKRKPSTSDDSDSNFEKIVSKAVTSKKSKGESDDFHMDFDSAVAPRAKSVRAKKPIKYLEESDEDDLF
structure (smiles),measurement,setting,value
COc1cc([C@@H]2c3cc4c(cc3[C@@H](NC(=O)CN3CCN(CCCCCCCCCCN5CCN(CC(=O)N[C@@H]6c7cc8c(cc7[C@@H](c7cc(OC)c(O)c(OC)c7)[C@H]7C(=O)OC[C@@H]76)OCO8)CC5)CC3)[C@H]3COC(=O)[C@H]23)OCO4)cc(OC)c1O,GI50,MDA-MB-468; read-out: GI50,844 nM
same,CC50,MDA-MB-468; [19],16900 nM
same,TGI,MDA-MB-468; read-out: TGI,2620 nM
same,GI50,MDA-MB-468; read-out: pGI50 (converted),851 nM
same,CC50,MDA-MB-468; [20],17000 nM
same,TGI,MDA-MB-468; read-out: pTGI (converted),2630 nM
same,growth at 0.05 µM,A549,29%
same,growth at 50 µM,A498,-97%
same,growth at 5 µM,UACC-257,-97%
same,growth at 5 µM,NCI-H460 [1],33%
same,growth at 0.005 µM,NCI-H460 [2],91%
same,GI50,SW-620 [3]; read-out: GI50,372 nM
same,CC50,SW-620 [3]; [19],3380 nM
same,TGI,SW-620 [3]; read-out: TGI,1330 nM
same,GI50,SW-620 [3]; read-out: pGI50 (converted),372 nM
same,CC50,SW-620 [3]; [20],3800 nM
same,TGI,SW-620 [3]; read-out: pTGI (converted),1320 nM
same,growth at 0.005 µM,HCC 2998,99%
same,growth at 0.005 µM,SK-MEL-5,102%
same,Effect on topoisomerase 2-alpha DNA cleavage (qualitative),[4],Dose-dependent effect
same,growth at 0.005 µM,ACHN [5],100%
same,growth at 5 µM,KM12,-22%
same,growth at 0.05 µM,T47D [6],81%
same,growth at 0.005 µM,SF-539 [7],98%
same,growth at 5 µM,NCI-H23,-35%
same,growth at 50 µM,SR,-12%
same,growth at 0.005 µM,UACC-62,91%
same,growth at 0.05 µM,LOX IMVI,56%
same,growth at 0.5 µM,SF-295,61%
same,GI50,ACHN [8]; read-out: GI50,320 nM
same,CC50,ACHN [8]; [19],2950 nM
same,TGI,ACHN [8]; read-out: TGI,1110 nM
same,GI50,ACHN [8]; read-out: pGI50 (converted),324 nM
same,CC50,ACHN [8]; [20],2950 nM
same,TGI,ACHN [8]; read-out: pTGI (converted),1120 nM
same,growth at 0.5 µM,SW-620 [9],46%
same,GI50,SNB-75; read-out: GI50,228 nM
same,CC50,SNB-75; [19],> 50000 nM
same,TGI,SNB-75; read-out: TGI,2750 nM
same,GI50,SNB-75; read-out: pGI50 (converted),229 nM
same,CC50,SNB-75; [20],> 50100 nM
same,TGI,SNB-75; read-out: pTGI (converted),2750 nM
same,growth at 50 µM,NCI-H322M,-23%
same,growth at 0.005 µM,SK-MEL-2,99%
same,growth at 0.05 µM,PC-3,89%
same,growth at 5 µM,UO-31,-13%
same,growth at 0.5 µM,MDA-MB-231 [10],87%
same,growth at 0.05 µM,U-251,69%
same,growth at 0.5 µM,OVCAR-8,51%
same,growth at 0.05 µM,TK-10 [11],91%
same,growth at 0.5 µM,SK-MEL-28,138%
same,GI50,HOP-92 [12]; read-out: GI50,140 nM
same,CC50,HOP-92 [12]; [19],> 50000 nM
same,TGI,HOP-92 [12]; read-out: TGI,2580 nM
same,GI50,HOP-92 [12]; read-out: pGI50 (converted),141 nM
same,CC50,HOP-92 [12]; [20],> 50100 nM
same,TGI,HOP-92 [12]; read-out: pTGI (converted),2570 nM
same,growth at 50 µM,MDA-MB-231 [13],-54%
same,growth at 0.5 µM,SK-OV-3,52%
same,growth at 0.5 µM,OVCAR-3,63%
same,growth at 50 µM,TK-10 [14],-98%
same,growth at 0.005 µM,[15],97%
same,growth at 0.005 µM,HOP-92 [16],91%
same,growth at 0.005 µM,HCT-116,99%
same,GI50,SF-539 [17]; read-out: GI50,122 nM
same,TGI,SF-539 [17]; read-out: TGI,670 nM
same,GI50,SF-539 [17]; read-out: pGI50 (converted),123 nM
same,TGI,SF-539 [17]; read-out: pTGI (converted),676 nM
same,growth at 5 µM,T47D [18],16%
